Assay results as given in ChEMBL document CHEMBL1126086, “Structure-activity studies of potassium channel opening in pinacidil-type cyanoguanidines, nitroethenediamines, thioureas, and ureas” (J Med Chem, 1992).

Experiments:
[1] = organism: Rattus norvegicus; assay: Concentration required to cause 50% inhibition of spontaneous activity in rat portal vein; type: functional; conditions: for IC50: Rattus norvegicus
[2] = organism: Rattus norvegicus; assay: Concentration required to cause 15% increase in [86Rb+] efflux from rat portal vein.; type: functional
Outline: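 Rat portal vein, opened lengthwise, tension 500 mg, equilibrated 30 min in HEPES-buffered PSS (95% O2/5% CO2, 32 °C, pH 7.4), then loaded 80 min with 86RbCl (5 µCi/mL). Perfusate collected every 2 min; rate constant k from released vs. remaining tissue activity. Drug effect = peak k during application vs. basal k (6–10 min prior), as Δk %; n = 4–6.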

[3] = Ionisation constant (pKa1) due to protonation of the pyridyl ring; type: physicochemical; conditions: read-out: pKa1
[4] = Ionisation constant (pKa2) due to […]; type: physicochemical; conditions: read-out: pKa2
[5] = Ionisation constant (pKa2)

IC50 [1] [nM]	pKa [3]	pKa [4]	Log IC50 [1]	pKa2 [5]	Compound	pEC15 [2]
316	4.89	13			C[C@H](/N=C(/S)Nc1ccncc1)C(C)(C)C.Cl	4
			-7		C[C@@H](/N=C(/NC#N)Nc1cccnc1)C(C)(C)C	
			-6		C[C@@H](N/C(=C\[N+](=O)[O-])Nc1cccnc1)C(C)(C)C	3.8
776					C[C@H](N/C(=N/c1ccncc1)NC#N)C(C)(C)C	4.4
33.9					C[C@@H](N/C(=N/c1ccncc1)NC#N)C(C)(C)C	5.9
3160	5.46	> 14			CC(C)(C)CNC(=O)Nc1ccncc1.Cl	3.3
31.6	2.28	9.03			CC(N/C(=C\[N+](=O)[O-])Nc1cccnc1)C(C)(C)C (centres undefined)	5.5
200	3.08	13.1			CC(C)(C)C/N=C(/S)Nc1cccnc1	5
12.6					CC(C)(C)/N=C(/NC#N)Nc1cccnc1	6.1
10000					CC(C)(C)CN/C(=C\[N+](=O)[O-])Nc1ccncc1	<3.5
	2.7	12			CC(/N=C(/NC#N)Nc1cccnc1)C(C)(C)C (centres undefined)	6.3
200					CCC(C)(C)/N=C(/S)Nc1cccnc1	5.2
50.1	2.97	13.2			CC(/N=C(/S)Nc1cccnc1)C(C)(C)C (centres undefined)	5.7
2000	3.74	> 14			CC(C)(C)CNC(=O)Nc1cccnc1	4
3160					CC(C)(C)C(CO)/N=C(/S)Nc1cccnc1 (centres undefined)	<3.5
2000					CC(C)(C)CCN/C(=C\[N+](=O)[O-])Nc1cccnc1	3.5
100	2.83	11.8			CC(C)(C)C/N=C(/NC#N)Nc1cccnc1	5.5
1000					CC(N/C(=C\[N+](=O)[O-])Nc1ccncc1)C(C)(C)C (centres undefined)	3.3
			-5.2		CC(/N=C(/NC#N)Nc1cccnc1)C(C)(C)C (single isomer, unassigned)	
			-8		CC(N/C(=C\[N+](=O)[O-])Nc1cccnc1)C(C)(C)C (single isomer, unassigned)	5.8
63.1	4.81	11.3			CC(N/C(=N\C#N)Nc1ccncc1)C(C)(C)C (centres undefined) [PINACIDIL ANHYDROUS]	5.7

Continued, molecule first:

Compound	IC50 [1] [nM]	pKa [3]	pKa [4]	Log IC50 [1]	pKa2 [5]	pEC15 [2]
CCC(C)(C)/N=C(\NC#N)Nc1cccnc1	2	2.61	12.2			7.4
C[C@@H](/N=C(/S)Nc1ccncc1)C(C)(C)C.Cl						4
COc1cncc(N/C(=C/[N+](=O)[O-])N[C@H](C)C(C)(C)C)c1	1580					4
COc1cncc(N/C(=C/[N+](=O)[O-])N[C@@H](C)C(C)(C)C)c1	15.8	1.86	6.5			6.5
CC1(C)CSC(Nc2cccnc2)=N1	31600					
CC(C)(C)CN/C(=C\[N+](=O)[O-])Nc1cccnc1	1000				8.86	4
CC(C)N/C(=C\[N+](=O)[O-])Nc1cccnc1	31600					<3.5
CC1(C)CN=C(Nc2cccnc2)N1	> 10000		8.2			
CC(C)(C)C1CSC(Nc2cccnc2)=N1 (centres undefined)	20000	3.89				
CC(C)(C)/N=C(\Cc1cccnc1)NC#N	5010	2.71	> 14			3.5
CC(N/C(=C\[N+](=O)[O-])Nc1cccc(C#N)c1)C(C)(C)C (centres undefined)	316		8.88			4
CC(C)(C)c1csc(Nc2cccnc2)n1	1000	3.57				
CC(C)(C)C1CN=C(Nc2cccnc2)N1 (centres undefined)	3160	2.03	8.1			
CC(C)(C)C/C(=N/c1cccnc1)NC#N		2.23	11.3			4.3
CC(C)(C)CN/C(=C\[N+](=O)[O-])NCc1cccnc1	20000					<3.5
CCC(C)N1CCN=C1Nc1cccnc1 (centres undefined)	100000					<3
O=[N+]([O-])/C=C(/Nc1cccnc1)NC1CCCCC1	3160					3.5
